Experimental findings from ChEMBL document CHEMBL1649333, “In vivo efficacy of simulated human dosing regimens of prolonged-infusion doripenem against carbapenemase- producing Klebsiella pneumoniae” (2010) are described below.

Experiment [1] is described as follows: fT>MIC in Klebsiella pneumoniae isolate KPC 354 infected in human at 1 g administered as 4 hrs infusion every 8 hrs. Format: functional.
Experiment [2] has as its system Klebsiella pneumoniae. Nature of the experiment: Antimicrobial activity against Klebsiella pneumoniae isolate KPC 356 in immunocompetent mouse thigh infection model assessed as reduction in bacterial load in mouse thigh at 2 g after 24 hrs. Format: functional, Thigh muscle. The procedure, abridged:
(§1)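 Immunocompetent ICR mouse thigh model. Uranyl nitrate 5 mg/kg i.p. on day −3, no cyclophosphamide. Thighs inoculated i.m. with ~10⁸ CFU. From 2 h, s.c. doripenem regimens simulating human 1 or 2 g q8h 4-h infusions, given as three 8-h intervals; saline controls. Thighs homogenized in saline and plated at 24 h; change in log₁₀ CFU relative to 0-h untreated mice.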

A short description of experiment [3]: fT>MIC in Klebsiella pneumoniae isolate KPC 357 infected in human at 2 g administered as 4 hrs infusion every 8 hrs. Format: functional.
In experiment [4] the test system is Klebsiella pneumoniae. Put plainly: Antimicrobial activity against Klebsiella pneumoniae isolate KPC 354 by Etest. Format: functional. The essentials:
(§2)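 Etest on each clinical isolate, run in triplicate and read per the manufacturer's instructions; the modal MIC is reported. Quality control strain P. aeruginosa ATCC 27853. Isolates stored at −80°C in double-strength skim milk and subcultured twice on Trypticase soy agar with 5% sheep blood at 35°C before testing.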

A short description of experiment [5]: fT>MIC in Klebsiella pneumoniae isolate KPC 359 infected in human at 1 g administered as 4 hrs infusion every 8 hrs. Format: functional.
For experiment [6], the system named is Klebsiella pneumoniae. Put plainly: Antimicrobial activity against Klebsiella pneumoniae isolate KPC 361 in immunocompromized mouse thigh infection model assessed as reduction in bacterial load in mouse thigh at 1 g after 24 hrs. Format: functional, organism-based. As to conditions: Thigh muscle. The procedure, abridged: (§3)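 Neutropenic murine thigh model. Cyclophosphamide 150 and 100 mg/kg i.p. at 4 and 1 days pre-inoculation. Uranyl nitrate 5 mg/kg i.p. at day −3 for renal impairment. Each thigh injected i.m. with ~10⁶ CFU/ml, 0.1 ml. At 2 h, s.c. doripenem regimens simulating human fT>MIC for 1 or 2 g q8h 4-h infusion; saline controls. Thighs plated at 24 h; Δlog₁₀ CFU vs 0-h controls; stasis <1 log change.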

The subject of experiment [7] is Klebsiella pneumoniae. Put plainly: Antimicrobial activity against Klebsiella pneumoniae isolate KPC 360 by broth microdilution method. Format: functional. The procedure, abridged: (§4)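 Clinical KPC-producing isolate, stored at −80°C in double-strength skim milk, subcultured twice on Trypticase soy agar with 5% sheep blood at 35°C. MIC by broth microdilution per CLSI methods, run in triplicate, modal MIC reported; quality control strain PSA 27853 included.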

Experiment [8] concerns Klebsiella pneumoniae. Put plainly: Antimicrobial activity against Klebsiella pneumoniae isolate KPC 361 in immunocompromized mouse thigh infection model assessed as reduction in bacterial load in mouse thigh at 2 g after 24 hrs. Format: functional, organism-based. Conditions: Thigh muscle. The procedure, abridged:
as §3

A short description of experiment [9]: fT>MIC in Klebsiella pneumoniae isolate KPC 353 infected in human at 2 g administered as 4 hrs infusion every 8 hrs. Format: functional.
The test system of experiment [10] is Klebsiella pneumoniae. Put plainly: Antimicrobial activity against Klebsiella pneumoniae isolate KPC 359 by broth microdilution method. Format: functional. The procedure, abridged:
as §4

Experiment [11] in a line: fT>MIC in Klebsiella pneumoniae isolate KPC 359 infected in human at 2 g administered as 4 hrs infusion every 8 hrs. Format: functional.
The test system of experiment [12] is Klebsiella pneumoniae. Put plainly: Antimicrobial activity against Klebsiella pneumoniae isolate KPC 354 in immunocompetent mouse thigh infection model assessed as reduction in bacterial load in mouse thigh at 1 g after 24 hrs. Format: functional, Thigh muscle. The essentials:
as §1

Experiment [13] deals with Klebsiella pneumoniae. Put plainly: Antimicrobial activity against Klebsiella pneumoniae isolate KPC 354 in immunocompetent mouse thigh infection model assessed as reduction in bacterial load in mouse thigh at 2 g after 24 hrs. Format: functional, Thigh muscle. The procedure, abridged: as §1
A short description of experiment [14]: fT>MIC in Klebsiella pneumoniae isolate KPC 356 infected in human at 1 g administered as 4 hrs infusion every 8 hrs. Format: functional.
Experiment [15] concerns Klebsiella pneumoniae. Nature of the experiment: Antimicrobial activity against Klebsiella pneumoniae isolate KPC 359 by Etest. Format: functional. The procedure, abridged: as §2
In experiment [16] the test system is Klebsiella pneumoniae. Nature of the experiment: Antimicrobial activity against Klebsiella pneumoniae isolate KPC 360 by Etest. Format: functional. The essentials:
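Clinical KPC-producing isolate stored at −80°C in double-strength skim milk and subcultured twice on blood agar (5% sheep blood) at 35°C before testing. Etest strip MIC read per manufacturer's interpretation, run in triplicate, modal value reported; quality control strain PSA 27853 included.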

Experiment [17] can be described thus: fT>MIC in Klebsiella pneumoniae isolate KPC 360 infected in human at 2 g administered as 4 hrs infusion every 8 hrs. Format: functional.
Experiment [18] deals with Klebsiella pneumoniae. Nature of the experiment: Antimicrobial activity against Klebsiella pneumoniae isolate KPC 357 by broth microdilution method. Format: functional. The essentials: (§5)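 MIC by CLSI broth microdilution, triplicate determinations, modal value reported. QC strain P. aeruginosa 27853. Isolates kept frozen at −80°C in skim milk and subcultured twice on blood agar (TSA + 5% sheep blood) at 35°C before use.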

For experiment [19], the system named is Klebsiella pneumoniae. Put plainly: Antimicrobial activity against Klebsiella pneumoniae isolate KPC 356 in immunocompetent mouse thigh infection model assessed as reduction in bacterial load in mouse thigh at 1 g after 24 hrs. Format: functional, Thigh muscle. The procedure, abridged: as §1
The test system of experiment [20] is Klebsiella pneumoniae. Put plainly: Antimicrobial activity against Klebsiella pneumoniae isolate KPC 353 by broth microdilution method. Format: functional. The essentials: as §5
For experiment [21], the system named is Klebsiella pneumoniae. Put plainly: Antimicrobial activity against Klebsiella pneumoniae isolate KPC 353 by Etest. Format: functional. The procedure, abridged:
as §2

In experiment [22] the test system is Klebsiella pneumoniae. Nature of the experiment: Antimicrobial activity against Klebsiella pneumoniae isolate KPC 359 in immunocompetent mouse thigh infection model assessed as reduction in bacterial load in mouse thigh at 2 g after 24 hrs. Format: functional, Thigh muscle. The essentials: as §1
The nature of experiment [23]: fT>MIC in Klebsiella pneumoniae isolate KPC 357 infected in human at 1 g administered as 4 hrs infusion every 8 hrs. Format: functional.
Experiment [24] deals with Klebsiella pneumoniae. Nature of the experiment: Antimicrobial activity against Klebsiella pneumoniae isolate KPC 354 by broth microdilution method. Format: functional. The essentials: as §5
Experiment [25] can be described thus: fT>MIC in Klebsiella pneumoniae isolate KPC 354 infected in human at 2 g administered as 4 hrs infusion every 8 hrs. Format: functional.
Experiment [26] relates to Klebsiella pneumoniae. Nature of the experiment: Antimicrobial activity against Klebsiella pneumoniae isolate KPC 357 in immunocompromized mouse thigh infection model assessed as decrease in bacterial density in mouse thigh at 1 g after 24 hrs. Format: functional, Thigh muscle. The essentials: as §3
The nature of experiment [27]: fT>MIC in Klebsiella pneumoniae isolate KPC 360 infected in human at 1 g administered as 4 hrs infusion every 8 hrs. Format: functional.
Experiment [28] relates to Klebsiella pneumoniae. Put plainly: Antimicrobial activity against Klebsiella pneumoniae isolate KPC 361 by broth microdilution method. Format: functional. The procedure, abridged: as §5
Experiment [29] in a line: fT>MIC in Klebsiella pneumoniae isolate KPC 353 infected in human at 1 g administered as 4 hrs infusion every 8 hrs. Format: functional.
For experiment [30], the system named is Klebsiella pneumoniae. Put plainly: Antimicrobial activity against Klebsiella pneumoniae isolate KPC 356 in immunocompromized mouse thigh infection model assessed as decrease in bacterial density in mouse thigh at 1 g after 24 hrs. Format: functional, Thigh muscle. The procedure, abridged: as §3
In experiment [31] the test system is Klebsiella pneumoniae. Nature of the experiment: Antimicrobial activity against Klebsiella pneumoniae isolate KPC 354 in immunocompromized mouse thigh infection model assessed as decrease in bacterial density in mouse thigh at 1 g after 24 hrs. Format: functional, Thigh muscle. The procedure, abridged: as §3
Experiment [32] has as its system Klebsiella pneumoniae. Put plainly: Antimicrobial activity against Klebsiella pneumoniae isolate KPC 356 by Etest. Format: functional. The essentials:
as §2

Experiment [33] deals with Klebsiella pneumoniae. Put plainly: Bacteriostatic activity against Klebsiella pneumoniae isolate KPC 359 in immunocompromized mouse thigh infection model at 2 g after 24 hrs. Format: functional, organism-based. Conditions: Thigh muscle. The procedure, abridged:
as §3

Experiment [34] is described as follows: fT>MIC in Klebsiella pneumoniae isolate KPC 361 infected in human at 2 g administered as 4 hrs infusion every 8 hrs. Format: functional.
Experiment [35] is described as follows: fT>MIC in Klebsiella pneumoniae isolate KPC 361 infected in human at 1 g administered as 4 hrs infusion every 8 hrs. Format: functional.
Experiment [36] deals with Klebsiella pneumoniae. Nature of the experiment: Antimicrobial activity against Klebsiella pneumoniae isolate KPC 357 by Etest. Format: functional. The essentials:
as §2

The subject of experiment [37] is Klebsiella pneumoniae. Put plainly: Antimicrobial activity against Klebsiella pneumoniae isolate KPC 353 in immunocompromized mouse thigh infection model assessed as decrease in bacterial density in mouse thigh at 1 g after 24 hrs. Format: functional, Thigh muscle. The procedure, abridged:
as §3

The subject of experiment [38] is Klebsiella pneumoniae. Put plainly: Antimicrobial activity against Klebsiella pneumoniae isolate KPC 361 by Etest. Format: functional. The procedure, abridged:
as §2

Experiment [39] in a line: fT>MIC in Klebsiella pneumoniae isolate KPC 356 infected in human at 2 g administered as 4 hrs infusion every 8 hrs. Format: functional.
Experiment [40] deals with Klebsiella pneumoniae. Put plainly: Antimicrobial activity against Klebsiella pneumoniae isolate KPC 356 by broth microdilution method. Format: functional. The procedure, abridged:
as §5

Experiment [41] relates to Klebsiella pneumoniae. Nature of the experiment: Antimicrobial activity against Klebsiella pneumoniae. Format: functional.

≈ marks a conversion by molar mass, not a printed value. Calls of active or inactive are those of the source. No cut-off for these calls is given here. Some results are limits rather than exact numbers.

Regarding `C[C@@H](O)[C@H]1C(=O)N2C(C(=O)O)=C(S[C@@H]3CN[C@H](CNS(N)(=O)=O)C3)[C@H](C)[C@H]12` [DORIPENEM], the “fT>MIC” value in experiment [1] is listed as 70%; in experiment [3] it was 70%; in [5], 0%; in experiment [9], 82.5%; in experiment [11], 52.5%; in experiment [14], 52.5%. The “fT>MIC” value in experiment [17] is reported as 52.5%; in [23] it was 52.5%; in [25] it was 82.5%; in [27], 0%; in experiment [29] it was 70%; in experiment [34], 0%. Besides, the “fT>MIC” value is listed as 0% in [35] and 70% in experiment [39]. Further, the log10cfu amounted to 1 with Klebsiella pneumoniae [2]; 1 with Klebsiella pneumoniae [12]; 1 with Klebsiella pneumoniae [13]; 1 in the experiment with Klebsiella pneumoniae [19]; 1 with Klebsiella pneumoniae [22]; 0.02 in the experiment on Klebsiella pneumoniae [26]. For the same compound, the log10cfu with Klebsiella pneumoniae [30], in the experiment on Klebsiella pneumoniae [31] and with Klebsiella pneumoniae [37] was 0.02 each time. The MIC with Klebsiella pneumoniae [4] was 4 µg/mL (≈ 9.51 µM); in the experiment with Klebsiella pneumoniae [7] it was 16 µg/mL (≈ 38 µM); in the experiment on Klebsiella pneumoniae [10], 16 µg/mL (≈ 38 µM); against Klebsiella pneumoniae [15], more than 32 µg/mL; against Klebsiella pneumoniae [16], 16 µg/mL (≈ 38 µM); in the experiment on Klebsiella pneumoniae [18], 8 µg/mL (≈ 19 µM). Moreover, the MIC against Klebsiella pneumoniae [20] came out at 4 µg/mL (≈ 9.51 µM); with Klebsiella pneumoniae [21], 3 µg/mL (≈ 7.13 µM); against Klebsiella pneumoniae [24], 4 µg/mL (≈ 9.51 µM); against Klebsiella pneumoniae [28], 32 µg/mL (≈ 76.1 µM); with Klebsiella pneumoniae [32], 12 µg/mL (≈ 28.5 µM); in the experiment on Klebsiella pneumoniae [36] it was 6 µg/mL (≈ 14.3 µM). Also, the MIC against Klebsiella pneumoniae [38] was more than 32 µg/mL; against Klebsiella pneumoniae [40] it was 8 µg/mL (≈ 19 µM). Besides, the outcome in the experiment with Klebsiella pneumoniae [6] and with Klebsiella pneumoniae [8] was inactive. The result in the experiment with Klebsiella pneumoniae [33] was Active.
`C[C@@H](O)[C@H]1C(=O)N2C(C(=O)O)=C(S[C@@H]3CN[C@H](C(=O)N(C)C)C3)[C@H](C)[C@H]12` [MEROPENEM] yielded an MIC in the experiment on Klebsiella pneumoniae [41] of 2 µg/mL (≈ 5.22 µM).
